Assay results reported in ChEMBL document CHEMBL3351385, “Synthesis and preliminary mechanistic evaluation of 5-(p-tolyl)-1-(quinolin-2-yl)pyrazole-3-carboxylic acid amides with potent antiproliferative activity on human cancer cell lines” (Eur J Med Chem, 2014).
Active and inactive are the calls of the source. The calls are words filed in the database; no cut-off is given here.

What was measured:
[1] = target: Ribosomal protein S6 kinase alpha-1 (Homo sapiens) (UniProt Q15418); test: Inhibition of RSK1 (unknown origin) assessed as remaining enzyme activity at 10 uM by radioactive [33P]-ATP filter binding assay
[2] = target: Ribosomal protein S6 kinase beta-1 (Homo sapiens) (UniProt P23443); test: Inhibition of S6K1 (unknown origin) assessed as remaining enzyme activity at 10 uM by radioactive [33P]-ATP filter binding assay
[3] = target: MAP kinase-activated protein kinase 5 (Homo sapiens) (UniProt Q8IW41); test: Inhibition of PRAK (unknown origin) assessed as remaining enzyme activity at 10 uM by radioactive [33P]-ATP filter binding assay
Sequence of MAP kinase-activated protein kinase 5 (Homo sapiens) (Q8IW41 whole entry): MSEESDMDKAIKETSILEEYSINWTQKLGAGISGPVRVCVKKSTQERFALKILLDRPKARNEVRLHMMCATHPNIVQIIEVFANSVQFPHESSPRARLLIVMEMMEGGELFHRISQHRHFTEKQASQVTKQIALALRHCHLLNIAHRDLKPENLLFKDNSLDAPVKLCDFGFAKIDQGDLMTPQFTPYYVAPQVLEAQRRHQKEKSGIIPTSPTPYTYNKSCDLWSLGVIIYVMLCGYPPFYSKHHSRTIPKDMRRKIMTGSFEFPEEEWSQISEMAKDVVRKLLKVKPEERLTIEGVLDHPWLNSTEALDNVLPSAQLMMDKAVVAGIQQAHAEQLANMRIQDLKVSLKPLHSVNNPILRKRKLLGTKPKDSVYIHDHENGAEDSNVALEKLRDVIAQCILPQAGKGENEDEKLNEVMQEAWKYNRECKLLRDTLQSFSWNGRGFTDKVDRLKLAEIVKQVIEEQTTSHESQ

Huh-7 [4] = test: Induction of autophagy in human HuH7 cells assessed as increase in LC3-2 formation at cytotoxic IC50 level after 72 hrs by Western blotting method; type: functional, cell-based
[5] = target: Mitogen-activated protein kinase 14 (Homo sapiens) (UniProt Q16539); test: Inhibition of p38alpha (unknown origin) assessed as remaining enzyme activity at 10 uM by radioactive [33P]-ATP filter binding assay
[6] = Induction of cell cycle arrest in human HuH7 cells assessed as accumulation at S phase at cytotoxic IC50 level after 48 hrs by propidium iodide staining based FACS method; type: functional, Huh-7
How it was run: (§1)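 Huh7 cells were seeded at 150,000–300,000 per 100-mm dish and left 24 h. […] Cells were stained with a propidium iodide-containing cell cycle reagent, and subG1, G0/G1, S and G2/M fractions were scored by flow cytometry.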

[7] = target: Ephrin type-B receptor 2 (Homo sapiens) (UniProt P29323); test: Inhibition of EPHB2 (unknown origin) assessed as remaining enzyme activity at 10 uM by radioactive [33P]-ATP filter binding assay
How it was run: (§2)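 A single 10 µM concentration was tested across a 140-kinase panel. Activity was measured by a radioactive 33P-ATP filter-binding assay run at the International Center for Kinase Profiling, University of Dundee.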

[8] = target: MAP/microtubule affinity-regulating kinase 4 (Homo sapiens) (UniProt Q96L34); test: Inhibition of MARK4 (unknown origin) assessed as remaining enzyme activity at 10 uM by radioactive [33P]-ATP filter binding assay
[9] = target: Mitogen-activated protein kinase 7 (Homo sapiens) (UniProt Q13164); test: Inhibition of ERK5 (unknown origin) assessed as remaining enzyme activity at 10 uM by radioactive [33P]-ATP filter binding assay; how it was run: as §2
[10] = target: High affinity nerve growth factor receptor (Homo sapiens) (UniProt P04629); test: Inhibition of TrkA (unknown origin) assessed as remaining enzyme activity at 10 uM by radioactive [33P]-ATP filter binding assay
[11] = target: Protein-tyrosine kinase 6 (Homo sapiens) (UniProt Q13882); test: Inhibition of BRK (unknown origin) assessed as remaining enzyme activity at 10 uM by radioactive [33P]-ATP filter binding assay; how it was run: as §2
[12] = target: Serine/threonine-protein kinase PAK 5 (Homo sapiens) (UniProt Q9P286); test: Inhibition of PAK5 (unknown origin) assessed as remaining enzyme activity at 10 uM by radioactive [33P]-ATP filter binding assay
[13] = target: Serine/threonine-protein kinase ULK1 (Homo sapiens) (UniProt O75385); test: Inhibition of ULK1 (unknown origin) assessed as remaining enzyme activity at 10 uM by radioactive [33P]-ATP filter binding assay
Sequence of Serine/threonine-protein kinase ULK1 (Homo sapiens) (O75385 whole entry): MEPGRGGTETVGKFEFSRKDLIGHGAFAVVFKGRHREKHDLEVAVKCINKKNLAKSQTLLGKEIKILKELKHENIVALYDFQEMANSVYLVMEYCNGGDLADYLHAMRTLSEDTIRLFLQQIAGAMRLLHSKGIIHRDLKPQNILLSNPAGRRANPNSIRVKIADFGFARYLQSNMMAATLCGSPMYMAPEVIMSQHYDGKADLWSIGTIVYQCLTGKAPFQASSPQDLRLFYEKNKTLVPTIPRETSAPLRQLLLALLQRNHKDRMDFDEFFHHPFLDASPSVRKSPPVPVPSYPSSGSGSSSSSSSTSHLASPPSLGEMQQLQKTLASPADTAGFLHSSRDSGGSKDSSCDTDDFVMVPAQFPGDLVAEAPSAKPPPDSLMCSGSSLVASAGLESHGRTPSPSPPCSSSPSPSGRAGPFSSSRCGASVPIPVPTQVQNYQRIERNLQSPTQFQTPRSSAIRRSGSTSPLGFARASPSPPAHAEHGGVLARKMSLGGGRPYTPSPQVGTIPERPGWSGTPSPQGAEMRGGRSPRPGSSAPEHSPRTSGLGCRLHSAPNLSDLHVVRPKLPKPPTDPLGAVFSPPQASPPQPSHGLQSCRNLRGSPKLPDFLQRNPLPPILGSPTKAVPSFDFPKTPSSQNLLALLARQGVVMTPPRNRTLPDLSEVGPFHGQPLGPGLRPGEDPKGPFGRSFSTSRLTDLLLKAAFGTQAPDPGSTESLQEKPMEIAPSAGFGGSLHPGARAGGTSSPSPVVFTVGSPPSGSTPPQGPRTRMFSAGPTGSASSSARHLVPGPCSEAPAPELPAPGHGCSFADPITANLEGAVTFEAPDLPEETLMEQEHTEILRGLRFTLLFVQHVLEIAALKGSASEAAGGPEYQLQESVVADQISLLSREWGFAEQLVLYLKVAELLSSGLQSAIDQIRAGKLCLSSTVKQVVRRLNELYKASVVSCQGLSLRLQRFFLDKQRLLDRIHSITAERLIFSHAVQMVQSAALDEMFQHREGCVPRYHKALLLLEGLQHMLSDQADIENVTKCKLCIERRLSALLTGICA

[14] = target: Mitogen-activated protein kinase 9 (Homo sapiens) (UniProt P45984); test: Inhibition of JNK2 (unknown origin) assessed as remaining enzyme activity at 10 uM by radioactive [33P]-ATP filter binding assay
[15] = target: Mitogen-activated protein kinase kinase kinase 9 (Homo sapiens) (UniProt P80192); test: Inhibition of MLK1 (unknown origin) assessed as remaining enzyme activity at 10 uM by radioactive [33P]-ATP filter binding assay
[16] = target: Myosin light chain kinase, smooth muscle (Homo sapiens) (UniProt Q15746); test: Inhibition of smMLCK (unknown origin) assessed as remaining enzyme activity at 10 uM by radioactive [33P]-ATP filter binding assay
Sequence of Myosin light chain kinase, smooth muscle (Homo sapiens) (Q15746 whole entry): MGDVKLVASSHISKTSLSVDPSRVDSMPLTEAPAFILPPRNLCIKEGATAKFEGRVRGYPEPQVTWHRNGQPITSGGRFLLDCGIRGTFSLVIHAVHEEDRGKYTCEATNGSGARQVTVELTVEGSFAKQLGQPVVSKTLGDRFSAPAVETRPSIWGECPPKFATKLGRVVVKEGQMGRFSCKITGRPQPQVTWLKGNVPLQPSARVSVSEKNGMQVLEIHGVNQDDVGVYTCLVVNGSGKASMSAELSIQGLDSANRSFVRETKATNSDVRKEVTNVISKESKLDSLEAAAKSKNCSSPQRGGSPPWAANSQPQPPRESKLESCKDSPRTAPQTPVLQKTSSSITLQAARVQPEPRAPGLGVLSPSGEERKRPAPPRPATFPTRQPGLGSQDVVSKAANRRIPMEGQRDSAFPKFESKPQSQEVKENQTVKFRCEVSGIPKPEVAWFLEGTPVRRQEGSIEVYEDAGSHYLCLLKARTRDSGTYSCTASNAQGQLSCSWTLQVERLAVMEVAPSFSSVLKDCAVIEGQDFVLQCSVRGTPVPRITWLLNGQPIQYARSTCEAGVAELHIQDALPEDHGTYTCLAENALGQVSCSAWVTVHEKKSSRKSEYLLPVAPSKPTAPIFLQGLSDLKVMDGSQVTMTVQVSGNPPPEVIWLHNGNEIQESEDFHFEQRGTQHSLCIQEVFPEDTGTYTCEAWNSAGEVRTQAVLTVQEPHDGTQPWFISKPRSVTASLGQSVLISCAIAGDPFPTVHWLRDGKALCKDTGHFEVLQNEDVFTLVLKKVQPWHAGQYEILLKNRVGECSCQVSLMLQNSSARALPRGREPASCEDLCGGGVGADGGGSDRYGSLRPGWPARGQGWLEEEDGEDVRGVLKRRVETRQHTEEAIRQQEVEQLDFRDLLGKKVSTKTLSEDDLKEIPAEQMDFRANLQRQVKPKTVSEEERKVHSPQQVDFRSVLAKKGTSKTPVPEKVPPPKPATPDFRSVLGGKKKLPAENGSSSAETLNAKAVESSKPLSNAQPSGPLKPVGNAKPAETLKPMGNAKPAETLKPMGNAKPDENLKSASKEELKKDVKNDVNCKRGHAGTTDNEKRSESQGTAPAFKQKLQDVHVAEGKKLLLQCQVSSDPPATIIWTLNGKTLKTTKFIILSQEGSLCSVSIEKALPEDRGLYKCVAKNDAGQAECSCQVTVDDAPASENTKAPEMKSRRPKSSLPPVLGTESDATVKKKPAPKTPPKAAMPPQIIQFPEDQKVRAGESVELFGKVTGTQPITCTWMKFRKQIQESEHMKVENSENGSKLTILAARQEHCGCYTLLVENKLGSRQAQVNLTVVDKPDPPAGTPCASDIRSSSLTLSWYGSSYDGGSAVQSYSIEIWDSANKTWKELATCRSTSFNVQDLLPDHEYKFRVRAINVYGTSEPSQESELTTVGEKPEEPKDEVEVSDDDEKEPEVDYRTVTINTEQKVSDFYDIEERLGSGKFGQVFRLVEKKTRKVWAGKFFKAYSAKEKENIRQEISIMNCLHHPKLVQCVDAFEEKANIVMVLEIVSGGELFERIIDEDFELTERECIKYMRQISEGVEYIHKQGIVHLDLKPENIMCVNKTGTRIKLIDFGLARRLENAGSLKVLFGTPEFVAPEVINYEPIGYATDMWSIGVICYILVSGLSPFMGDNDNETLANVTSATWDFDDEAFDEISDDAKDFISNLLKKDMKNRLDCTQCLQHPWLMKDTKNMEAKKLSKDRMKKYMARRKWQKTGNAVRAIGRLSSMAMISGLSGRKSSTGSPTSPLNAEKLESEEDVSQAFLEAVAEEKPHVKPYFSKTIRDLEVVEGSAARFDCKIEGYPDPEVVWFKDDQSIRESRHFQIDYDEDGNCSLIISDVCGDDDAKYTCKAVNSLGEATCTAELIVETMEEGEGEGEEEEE

[17] = Induction of cell cycle arrest in human HuH7 cells assessed as accumulation at G0/G1 phase at cytotoxic IC50 level after 48 hrs by propidium iodide staining based FACS method; type: functional, Huh-7; how it was run: as §1
[18] = target: Insulin-like growth factor 1 receptor (Homo sapiens) (UniProt P08069); test: Inhibition of IGF1R (unknown origin) assessed as remaining enzyme activity at 10 uM by radioactive [33P]-ATP filter binding assay
[19] = target: Ephrin type-A receptor 2 (Homo sapiens) (UniProt P29317); test: Inhibition of EPHA2 (unknown origin) assessed as remaining enzyme activity at 10 uM by radioactive [33P]-ATP filter binding assay; how it was run: as §2
Sequence of Ephrin type-A receptor 2 (Homo sapiens) (P29317 whole entry): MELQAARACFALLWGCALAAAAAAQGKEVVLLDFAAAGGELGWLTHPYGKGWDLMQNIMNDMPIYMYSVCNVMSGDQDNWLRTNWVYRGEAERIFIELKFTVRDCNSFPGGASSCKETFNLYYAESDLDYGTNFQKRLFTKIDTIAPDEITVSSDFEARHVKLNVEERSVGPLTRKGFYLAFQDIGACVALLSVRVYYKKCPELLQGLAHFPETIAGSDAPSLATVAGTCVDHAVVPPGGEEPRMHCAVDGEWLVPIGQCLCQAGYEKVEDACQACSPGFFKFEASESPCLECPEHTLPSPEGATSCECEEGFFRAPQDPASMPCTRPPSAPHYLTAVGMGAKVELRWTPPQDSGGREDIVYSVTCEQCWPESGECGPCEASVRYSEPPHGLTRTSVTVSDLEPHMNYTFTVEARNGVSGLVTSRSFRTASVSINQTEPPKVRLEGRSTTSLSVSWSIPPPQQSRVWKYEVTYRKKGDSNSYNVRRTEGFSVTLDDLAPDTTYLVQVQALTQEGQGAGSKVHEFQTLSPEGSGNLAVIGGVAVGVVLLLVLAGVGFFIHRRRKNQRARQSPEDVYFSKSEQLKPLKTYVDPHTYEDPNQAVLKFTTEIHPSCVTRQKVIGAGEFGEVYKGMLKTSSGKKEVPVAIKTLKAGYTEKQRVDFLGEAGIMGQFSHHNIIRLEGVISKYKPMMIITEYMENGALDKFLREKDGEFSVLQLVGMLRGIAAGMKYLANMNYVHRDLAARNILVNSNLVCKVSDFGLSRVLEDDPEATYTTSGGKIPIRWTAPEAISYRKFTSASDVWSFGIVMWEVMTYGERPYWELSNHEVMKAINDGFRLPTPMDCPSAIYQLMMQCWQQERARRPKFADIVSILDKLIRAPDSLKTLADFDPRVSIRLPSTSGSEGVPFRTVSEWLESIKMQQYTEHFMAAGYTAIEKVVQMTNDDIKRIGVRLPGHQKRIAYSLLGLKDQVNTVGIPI

[20] = target: Serine/threonine-protein kinase pim-3 (Homo sapiens) (UniProt Q86V86); test: Inhibition of PIM3 (unknown origin) assessed as remaining enzyme activity at 10 uM by radioactive [33P]-ATP filter binding assay
[21] = target: Mitogen-activated protein kinase 13 (Homo sapiens) (UniProt O15264); test: Inhibition of p38delta (unknown origin) assessed as remaining enzyme activity at 10 uM by radioactive [33P]-ATP filter binding assay
[22] = target: Inhibitor of nuclear factor kappa-B kinase subunit epsilon (Homo sapiens) (UniProt Q14164); test: Inhibition of IKKepsilon (unknown origin) assessed as remaining enzyme activity at 10 uM by radioactive [33P]-ATP filter binding assay
[23] = target: Mitogen-activated protein kinase 15 (Homo sapiens) (UniProt Q8TD08); test: Inhibition of ERK8 (unknown origin) assessed as remaining enzyme activity at 10 uM by radioactive [33P]-ATP filter binding assay; how it was run: as §2
[24] = target: Casein kinase II (Homo sapiens) (UniProt P67870+P68400+P19784); test: Inhibition of CK2 (unknown origin) assessed as remaining enzyme activity at 10 uM by radioactive [33P]-ATP filter binding assay; type: protein-complex assay; how it was run: as §2
Huh-7 [25] = test: Induction of cell death in human HuH7 cells assessed as nuclear condensation at cytotoxic IC50 level after 72 hrs by Hoechst 33258 staining based […]; type: functional
How it was run: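 Cells were washed in cold PBS, fixed 10 min in cold methanol and stained with Hoechst 33258 at 3 µg/mL for 5 min in the dark. Nuclear condensation and fragmentation were examined by fluorescence microscopy at 40×.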

[26] = target: Interleukin-1 receptor-associated kinase 4 (Homo sapiens) (UniProt Q9NWZ3); test: Inhibition of IRAK4 (unknown origin) assessed as remaining enzyme activity at 10 uM by radioactive [33P]-ATP filter binding assay
Sequence of Interleukin-1 receptor-associated kinase 4 (Homo sapiens) (Q9NWZ3 whole entry): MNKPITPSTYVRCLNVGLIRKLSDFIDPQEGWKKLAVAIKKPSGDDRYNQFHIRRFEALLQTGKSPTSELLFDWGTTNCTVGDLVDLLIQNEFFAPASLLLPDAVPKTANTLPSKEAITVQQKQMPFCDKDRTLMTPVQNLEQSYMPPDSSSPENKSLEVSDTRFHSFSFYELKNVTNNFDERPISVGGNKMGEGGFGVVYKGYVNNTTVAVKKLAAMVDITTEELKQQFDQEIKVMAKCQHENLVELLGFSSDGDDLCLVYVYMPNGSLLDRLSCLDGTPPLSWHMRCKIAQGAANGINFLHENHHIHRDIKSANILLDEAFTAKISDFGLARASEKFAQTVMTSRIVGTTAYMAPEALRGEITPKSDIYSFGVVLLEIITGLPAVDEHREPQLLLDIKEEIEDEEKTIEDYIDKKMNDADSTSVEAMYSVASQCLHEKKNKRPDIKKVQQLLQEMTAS

[27] = target: MAP kinase-interacting serine/threonine-protein kinase 1 (Homo sapiens) (UniProt Q9BUB5); test: Inhibition of MNK1 (unknown origin) assessed as remaining enzyme activity at 10 uM by radioactive [33P]-ATP filter binding assay
[28] = target: Death-associated protein kinase 1 (Homo sapiens) (UniProt P53355); test: Inhibition of DAPK1 (unknown origin) assessed as remaining enzyme activity at 10 uM by radioactive [33P]-ATP filter binding assay; how it was run: as §2
[29] = target: Calcium/calmodulin-dependent protein kinase kinase 2 (Homo sapiens) (UniProt Q96RR4); test: Inhibition of CAMKKB (unknown origin) assessed as remaining enzyme activity at 10 uM by radioactive [33P]-ATP filter binding assay; how it was run: as §2

Cc1ccc(-c2cc(C(=O)Nc3ccnc(Cl)c3)nn2-c2ccc3ccccc3n2)cc1
Activity [1]: 108%
Activity [2]: 88%
Activity [3]: 88%
Activity (Huh-7 [4]): inactive
Activity [5]: 95%
Activity [6]: 10.3%
Activity [7]: 114%
Activity [8]: 76%
Activity [9]: 74%
Activity [10]: 96%
Activity [11]: 109%
Activity [12]: 97%
Activity [13]: 136%
Activity [14]: 100%
Activity [15]: 90%
Activity [16]: 103%
Activity [17]: 40.1%
Activity [18]: 98%
Activity [19]: 111%
Activity [20]: 113%
Activity [21]: 87%
Activity [22]: 112%
Activity [23]: 106%
Activity [24]: 85%
Activity (Huh-7 [25]): Active
Activity [26]: 90%
Activity [27]: 104%
Activity [28]: 112%
Activity [29]: 85%
